Measured values: ChEMBL document CHEMBL1148546, “3-Arylpiperazinylethyl-1H-pyrrolo[2,3-d]pyrimidine-2,4(3H,7H)-dione derivatives as novel, high-affinity and selective alpha(1)-adrenoceptor ligands” (Bioorg Med Chem Lett, 2006)

Key:
[1] = target: D(2) dopamine receptor (Homo sapiens, UniProt P14416); assay: Binding affinity to dopamine D2 receptor
[2] = target: T1, Adrenergic receptor alpha-1 (Homo sapiens, UniProt P35348+P25100+P35368); assay: Binding affinity to adrenergic alpha-1 receptor; type: protein assay
T1 sequence (P35348 whole entry): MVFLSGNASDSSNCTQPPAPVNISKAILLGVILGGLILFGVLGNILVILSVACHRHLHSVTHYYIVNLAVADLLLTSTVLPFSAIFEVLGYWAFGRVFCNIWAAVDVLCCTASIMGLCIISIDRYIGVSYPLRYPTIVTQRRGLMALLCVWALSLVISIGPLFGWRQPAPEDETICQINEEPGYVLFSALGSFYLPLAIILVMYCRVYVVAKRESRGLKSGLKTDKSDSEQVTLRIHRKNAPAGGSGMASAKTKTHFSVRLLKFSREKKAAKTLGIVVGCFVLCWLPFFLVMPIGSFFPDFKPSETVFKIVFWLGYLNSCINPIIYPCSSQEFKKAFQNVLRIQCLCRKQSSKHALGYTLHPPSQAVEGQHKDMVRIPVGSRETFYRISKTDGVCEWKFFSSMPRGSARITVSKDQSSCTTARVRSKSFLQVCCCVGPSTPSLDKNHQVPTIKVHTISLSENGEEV
T1 sequence (P25100 whole entry): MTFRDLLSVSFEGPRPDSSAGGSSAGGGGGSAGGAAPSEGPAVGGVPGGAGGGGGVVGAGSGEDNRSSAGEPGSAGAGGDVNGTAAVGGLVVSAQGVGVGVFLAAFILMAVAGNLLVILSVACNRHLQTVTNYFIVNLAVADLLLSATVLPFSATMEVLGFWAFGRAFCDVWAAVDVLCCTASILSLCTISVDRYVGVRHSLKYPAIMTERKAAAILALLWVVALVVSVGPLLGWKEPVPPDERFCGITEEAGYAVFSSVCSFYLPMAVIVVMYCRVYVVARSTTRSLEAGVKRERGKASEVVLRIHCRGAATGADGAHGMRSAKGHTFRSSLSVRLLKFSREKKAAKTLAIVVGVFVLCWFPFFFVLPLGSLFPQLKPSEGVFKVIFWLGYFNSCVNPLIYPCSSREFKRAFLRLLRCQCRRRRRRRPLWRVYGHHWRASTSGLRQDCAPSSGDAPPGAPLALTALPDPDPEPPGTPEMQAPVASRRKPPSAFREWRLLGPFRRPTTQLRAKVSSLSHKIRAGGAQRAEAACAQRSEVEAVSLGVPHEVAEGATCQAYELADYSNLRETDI
T1 sequence (P35368 whole entry): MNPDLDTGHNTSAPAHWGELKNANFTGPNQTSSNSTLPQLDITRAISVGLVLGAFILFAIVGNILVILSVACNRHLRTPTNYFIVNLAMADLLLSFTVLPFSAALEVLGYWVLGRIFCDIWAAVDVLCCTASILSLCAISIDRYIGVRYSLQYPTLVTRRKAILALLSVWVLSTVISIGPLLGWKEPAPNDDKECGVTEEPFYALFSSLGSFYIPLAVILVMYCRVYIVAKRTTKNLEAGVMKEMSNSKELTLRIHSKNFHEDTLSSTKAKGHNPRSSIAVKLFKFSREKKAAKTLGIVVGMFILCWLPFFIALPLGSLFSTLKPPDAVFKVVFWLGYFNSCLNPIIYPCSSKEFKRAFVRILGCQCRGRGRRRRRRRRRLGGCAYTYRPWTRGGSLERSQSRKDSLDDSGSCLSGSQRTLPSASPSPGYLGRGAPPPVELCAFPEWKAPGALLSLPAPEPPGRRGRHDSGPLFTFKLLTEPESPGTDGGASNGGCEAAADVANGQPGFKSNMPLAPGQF

[3] = target: T2, Alpha-1B adrenergic receptor (Rattus norvegicus) (UniProt P15823); assay: Antagonistic activity at ADRA1B in rat spleen; type: functional, tissue-based
T2 sequence (whole entry): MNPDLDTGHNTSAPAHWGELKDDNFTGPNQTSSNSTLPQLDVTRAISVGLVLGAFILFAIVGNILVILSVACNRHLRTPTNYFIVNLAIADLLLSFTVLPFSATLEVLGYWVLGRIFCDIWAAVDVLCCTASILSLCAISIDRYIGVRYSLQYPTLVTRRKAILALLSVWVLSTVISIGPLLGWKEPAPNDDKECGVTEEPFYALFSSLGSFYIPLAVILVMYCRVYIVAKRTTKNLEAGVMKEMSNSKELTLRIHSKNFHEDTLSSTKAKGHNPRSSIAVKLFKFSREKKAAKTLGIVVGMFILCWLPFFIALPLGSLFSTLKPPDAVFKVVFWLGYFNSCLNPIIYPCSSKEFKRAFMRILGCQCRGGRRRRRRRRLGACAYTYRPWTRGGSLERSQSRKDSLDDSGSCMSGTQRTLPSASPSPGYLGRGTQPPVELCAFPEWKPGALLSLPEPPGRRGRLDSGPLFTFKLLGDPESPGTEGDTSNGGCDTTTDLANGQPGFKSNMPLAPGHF
Method in brief: (§1)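 Antagonism in isolated rat tissues: prostatic vas deferens (α1A), spleen (α1B), thoracic aorta (α1D). Each compound tested at a single concentration, and each concentration was investigated at least four times. pKb was calculated by the van Rossum method. pA2 was derived from Arunlakshana–Schild plots. WB4101 was used as the standard.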

[4] = target: T3, Alpha-1A adrenergic receptor (Rattus norvegicus) (UniProt P43140); assay: Antagonistic activity at ADRA1A in isolated rat prostatic vas deferens; type: functional, tissue-based; method in brief: as §1
T3 sequence (whole entry): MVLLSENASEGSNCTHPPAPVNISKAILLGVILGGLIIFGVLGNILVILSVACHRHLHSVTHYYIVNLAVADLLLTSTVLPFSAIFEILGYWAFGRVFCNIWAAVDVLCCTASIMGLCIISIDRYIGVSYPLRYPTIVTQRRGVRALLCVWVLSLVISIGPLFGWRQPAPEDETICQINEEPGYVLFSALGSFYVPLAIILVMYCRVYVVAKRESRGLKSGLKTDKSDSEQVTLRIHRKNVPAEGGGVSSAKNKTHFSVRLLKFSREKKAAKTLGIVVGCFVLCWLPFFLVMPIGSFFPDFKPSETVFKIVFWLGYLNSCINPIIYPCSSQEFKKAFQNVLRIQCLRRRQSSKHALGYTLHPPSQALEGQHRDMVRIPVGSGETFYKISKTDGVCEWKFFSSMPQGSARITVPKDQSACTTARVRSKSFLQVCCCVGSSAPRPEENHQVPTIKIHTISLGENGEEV

D(2) dopamine receptor, sequence (P14416 whole entry): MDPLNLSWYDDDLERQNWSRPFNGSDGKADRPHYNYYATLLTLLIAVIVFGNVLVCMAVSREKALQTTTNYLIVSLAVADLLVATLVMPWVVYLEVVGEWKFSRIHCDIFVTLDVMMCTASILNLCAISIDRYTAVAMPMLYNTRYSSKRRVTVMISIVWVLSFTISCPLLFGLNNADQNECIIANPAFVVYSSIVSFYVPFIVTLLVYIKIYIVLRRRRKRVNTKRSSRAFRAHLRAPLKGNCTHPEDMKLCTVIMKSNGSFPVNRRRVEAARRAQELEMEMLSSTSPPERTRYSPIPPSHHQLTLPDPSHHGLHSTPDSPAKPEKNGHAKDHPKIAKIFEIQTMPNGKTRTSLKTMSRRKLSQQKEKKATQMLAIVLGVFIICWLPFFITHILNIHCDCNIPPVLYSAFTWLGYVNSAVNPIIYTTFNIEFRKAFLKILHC

Row | Ki [1] [nM] | Ki [2] [nM] | pKb [3] | pKb [4] | Compound
1 | 165 | 16.4 | 8.03 | 7.48 | COc1ccc(-c2cc3c(=O)n(CCN4CCN(c5ccccc5Cl)CC4)c(=O)[nH]c3[nH]2)cc1
2 | 1720 | 11.71 | 7.5 | 7.25 | Cc1ccc(-c2cc3c(=O)n(CCN4CCN(c5ccccc5Cl)CC4)c(=O)[nH]c3[nH]2)cc1
3 | 2370 | 2.64 | 6.64 | 6.41 | O=c1[nH]c2[nH]c(-c3ccc(Cl)cc3)cc2c(=O)n1CCN1CCN(c2ccccc2Cl)CC1

Row | Compound | Ki [1] [nM] | Ki [2] [nM] | pKb [3] | pKb [4]
4 | Cc1ccc(-c2cc3[nH]c(=O)n(CCN4CCN(c5ccccc5Cl)CC4)c(=O)c3[nH]2)cc1 | > 10000 | 17.26 | 6.37 | 6.72
